Laboratory results reported in ChEMBL document CHEMBL1165934, “Synthesis and in vitro toxicity of 4-MTA, its characteristic clandestine synthesis byproducts and related sulfur substituted alpha-alkylthioamphetamines” (Bioorg Med Chem, 2010).

Tests used:
HEK293 [1] = assay: Cytotoxicity against human HEK293 cells over expressing human NET assessed as cell viability after 48 hrs by neutral red assay; assay type: cell-based; conditions: HEK293, 48 h
Summary of the method: (§1)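 Stably transfected HEK293 lines, passage ≤30, kept in DMEM with 10% FBS, 2 mM L-glutamine and Geneticin. Cells seeded at 5x10^4/well and grown to sub-confluence (24-36h), then exposed 48h. Neutral red uptake for 3 ± 1 h, then ethanol/acetic acid solubilisation, A540 minus 690 nm. Viability taken relative to vehicle. Range 1 µM-1 mM, 4 concentrations in triplicate on two independent days. pEC50 from sigmoidal fit (Hill slope 1).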

HEK293 [2] = assay: Cytotoxicity against human HEK293 cells over expressing human DAT assessed as cell viability after 48 hrs by neutral red assay; assay type: cell-based; conditions: HEK293, 48 h; summary of the method: as §1
PC-12 [3] = assay: Cytotoxicity against rat PC12 cells assessed as cell viability after 48 hrs by neutral red assay; assay type: cell-based; conditions: PC-12, 48 h
Summary of the method: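 PC-12 (rat pheochromocytoma) cells on collagen were differentiated 7 days with 100 ng/ml NGF in low-serum DMEM/F12. Seeded at 5x10^4/well, then exposed 48h. Neutral red uptake for 3 ± 1 h, solubilised, A540 (690 nm background). Viability taken against vehicle. Tested 1 µM-1 mM, 4 concentrations in triplicate on two independent days. pEC50 by sigmoidal non-linear regression (Hill slope 1).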

SH-SY5Y = assay: Cytotoxicity against human SH-SY5Y cells assessed as cell viability after 48 hrs by neutral red assay; assay type: cell-based
Summary of the method: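 SH-SY5Y grown in DMEM/F12 (1:1) with 10% FBS, 1 mM pyruvate, 2 mM glutamine and 0.1 mM non-essential amino acids, at 37 °C. Seeded 5x10^4 cells/well, treated 48 h, then neutral red uptake for 3 ± 1 h. Absorbance read at 540 nm (690 nm background). Viability was expressed as % of vehicle-treated cells. pEC50 came from a nonlinear sigmoidal fit (Hill slope 1), with 4 concentrations in triplicate on two separate days.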

HEK293 [4] = assay: Cytotoxicity against human HEK293 cells over expressing human SERT assessed as cell viability after 48 hrs by neutral red assay; assay type: cell-based; conditions: HEK293, 48 h; summary of the method: as §1
HEK293 [5] = assay: Cytotoxicity against human HEK293 cells assessed as cell viability after 48 hrs by neutral red assay; assay type: cell-based; conditions: HEK293, 48 h
Summary of the method: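 HEK293 cells grown in DMEM with 10% FBS and 2 mM L-glutamine. Seeded at 5x10^4 cells/well and grown to sub-confluence (24-36 h), then exposed 48 h. Neutral red dye was added for 3 ± 1 h, then solubilised in 50% ethanol-1% acetic acid. A540 read with A690 background. Viability was taken as % of vehicle. pEC50 came from a sigmoidal fit (Hill slope 1) over 4 concentrations, triplicate, two independent days.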

PC-12 [6] = assay: Cytotoxicity against rat PC12 cells assessed as cell viability at 1 mM after 48 hrs by neutral red assay; assay type: cell-based; conditions: pc-12, 48 h, 1000 µM
Summary of the method: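 Undifferentiated PC-12 cells (rat pheochromocytoma) were seeded at 5x10^4 on collagen and differentiated for seven days with 100 ng/ml NGF in low-serum DMEM/F12. They were then exposed for 48 h to single concentrations. Neutral red staining lasted 3 ± 1 h, with absorbance at 540 nm (690 nm background). Viability was taken as % of vehicle, and each concentration was compared with untreated cells by one-way ANOVA.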

[7] = target: Sodium-dependent serotonin transporter (Homo sapiens, UniProt P31645); assay: Binding affinity to human SERT
[8] = Selectivity ratio of IC50 for SERT to IC50 for DAT
[9] = Selectivity ratio of IC50 for SERT to IC50 for NET

Sodium-dependent serotonin transporter, sequence (P31645 whole entry): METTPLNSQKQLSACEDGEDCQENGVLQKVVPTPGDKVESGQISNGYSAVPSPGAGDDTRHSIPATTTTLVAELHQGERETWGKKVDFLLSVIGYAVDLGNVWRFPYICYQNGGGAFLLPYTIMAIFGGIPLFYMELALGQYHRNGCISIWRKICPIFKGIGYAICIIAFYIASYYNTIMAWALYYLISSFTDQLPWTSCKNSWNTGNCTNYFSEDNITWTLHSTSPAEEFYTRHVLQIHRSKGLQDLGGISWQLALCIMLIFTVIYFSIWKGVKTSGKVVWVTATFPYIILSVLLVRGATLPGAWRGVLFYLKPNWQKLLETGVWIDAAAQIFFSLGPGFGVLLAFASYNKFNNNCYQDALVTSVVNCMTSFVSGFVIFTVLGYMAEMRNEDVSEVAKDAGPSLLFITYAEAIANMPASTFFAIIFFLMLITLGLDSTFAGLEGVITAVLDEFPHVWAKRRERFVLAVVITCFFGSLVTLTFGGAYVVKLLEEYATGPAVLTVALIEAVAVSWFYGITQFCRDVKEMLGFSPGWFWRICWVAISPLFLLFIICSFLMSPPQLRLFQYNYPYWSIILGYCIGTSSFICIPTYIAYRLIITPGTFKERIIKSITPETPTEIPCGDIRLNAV

CSc1ccc(Cc2ccncn2)cc1 gave an EC50 (HEK293 [1]) of 63.1 µM, an EC50 (HEK293 [2]) of 11.7 µM and an EC50 (PC-12 [3]) of 67.6 µM. The EC50 (SH-SY5Y) was 2950 µM, the EC50 (HEK293 [4]) was 16.6 µM and the EC50 (HEK293 [5]) was 9.33 µM.

Work on CSc1ccc(C/C(C)=N/O)cc1 yielded an EC50 (HEK293 [1]) of 1740 µM, an EC50 (HEK293 [2]) of 67.6 µM and an EC50 (PC-12 [3]) of 776 µM. The Activity (PC-12 [6]) was “Toxic”, the EC50 (SH-SY5Y) was 339 µM and the EC50 (HEK293 [4]) was 214 µM. It also gave an EC50 (HEK293 [5]) of 3020 µM.

In the case of CSc1ccc(CC(C)NC=O)cc1 (configuration not stated), the EC50 (HEK293 [1]) is reported as 372 µM, the EC50 (HEK293 [2]) is reported as 2290 µM and the EC50 (PC-12 [3]) is reported as over 10000 µM. The Activity (PC-12 [6]) was “Non-toxic”, the EC50 (SH-SY5Y) was over 10000 µM and the EC50 (HEK293 [4]) was 1350 µM. For the same compound, the EC50 (HEK293 [5]) was 2880 µM.

Compound CC(N)Cc1ccc2c(c1)OCO2 (configuration not stated) [TENAMFETAMINE] has an EC50 (HEK293 [1]) of 589 µM, an EC50 (HEK293 [2]) of 5890 µM and an IC50 [7] of 478 nM. It also gave an EC50 (HEK293 [4]) of 692 µM.

Work on CCC(Cc1ccc(SC)cc1)NC=O (configuration not stated) yielded an EC50 (HEK293 [1]) of 79.4 µM, an EC50 (HEK293 [2]) of 1120 µM and an EC50 (PC-12 [3]) of 741 µM. The Activity (PC-12 [6]) was “Toxic”, the EC50 (SH-SY5Y) was over 10000 µM and the EC50 (HEK293 [4]) was 64.6 µM. For the same compound, the EC50 (HEK293 [5]) was 61.7 µM.

Work on CSc1ccc(CC(N)Cc2ccc(SC)cc2)cc1 yielded an EC50 (HEK293 [1]) of 126 µM, an EC50 (HEK293 [2]) of 25.1 µM and an EC50 (PC-12 [3]) of 631 µM. The Activity (PC-12 [6]) was “Toxic”, the EC50 (SH-SY5Y) was 18.6 µM and the EC50 (HEK293 [4]) was 24.5 µM. For the same compound, the EC50 (HEK293 [5]) was 22.4 µM.

In the case of CNC(C)Cc1ccc2c(c1)OCO2 (configuration not stated) [MIDOMAFETAMINE], the EC50 (HEK293 [1]) is reported as 1550 µM, the EC50 (HEK293 [2]) is reported as 1950 µM and the EC50 (HEK293 [4]) is reported as 490 µM.

CCNC(Cc1ccc(SC)cc1)Cc1ccc(SC)cc1 gave an EC50 (HEK293 [1]) of 263 µM, an EC50 (HEK293 [2]) of 26.9 µM and an EC50 (PC-12 [3]) of 229 µM. The Activity (PC-12 [6]) was “Toxic”, the EC50 (SH-SY5Y) was 13.8 µM and the EC50 (HEK293 [4]) was 25.7 µM. It also gave an EC50 (HEK293 [5]) of 17 µM.

For CCc1nc(Cc2ccc(SC)cc2)c(C)cc1-c1ccc(SC)cc1, the EC50 (HEK293 [1]) was 29.5 µM, the EC50 (HEK293 [2]) was 26.9 µM and the EC50 (PC-12 [3]) was 29.5 µM. The EC50 (SH-SY5Y) was 178 µM, the EC50 (HEK293 [4]) was 34.7 µM and the EC50 (HEK293 [5]) was 18.6 µM.

With CSc1ccc(CC(C)N)cc1 (configuration not stated) [4-METHYLTHIOAMPHETAMINE] the EC50 (HEK293 [1]) was 22.4 µM, the EC50 (HEK293 [2]) was 41.7 µM and the Ratio IC50 [8] was 3070. The EC50 (PC-12 [3]) was 295 µM, the EC50 (SH-SY5Y) was 513 µM and the EC50 (HEK293 [4]) was 22.4 µM. The Ratio IC50 [9] was 2370.

Work on CSc1ccc(CC(Cc2ccc(SC)cc2)NC=O)cc1 yielded an EC50 (HEK293 [1]) of 457 µM, an EC50 (HEK293 [2]) of 87.1 µM and an EC50 (PC-12 [3]) of 38 µM. It also gave an EC50 (SH-SY5Y) of 32.4 µM and an EC50 (HEK293 [4]) of 50.1 µM.

CSc1ccc(CC(C)NC(C)Cc2ccc(SC)cc2)cc1 (configuration not stated) gave an EC50 (HEK293 [1]) of 25.1 µM, an EC50 (HEK293 [2]) of 26.3 µM and an EC50 (PC-12 [3]) of 27.5 µM. The EC50 (SH-SY5Y) was 22.4 µM, the EC50 (HEK293 [4]) was 25.7 µM and the EC50 (HEK293 [5]) was 16.2 µM.

CCC(Cc1ccc(SC)cc1)NC (configuration not stated) showed an EC50 (HEK293 [1]) of 66.1 µM, an EC50 (HEK293 [2]) of 417 µM and an EC50 (HEK293 [4]) of 55 µM.

CSc1ccc(CC(Cc2ccc(SC)cc2)NC(C)=O)cc1 showed an EC50 (HEK293 [1]) of 25.7 µM, an EC50 (HEK293 [2]) of 83.2 µM and an EC50 (PC-12 [3]) of 4170 µM. For the same compound, the Activity (PC-12 [6]) was “Non-toxic”, the EC50 (SH-SY5Y) was 603 µM and the EC50 (HEK293 [4]) was 38.9 µM. It also gave an EC50 (HEK293 [5]) of 50.1 µM.
